Screening results as filed in PubChem.
Pemphigus Ab inh: human desmoglein-3 autoantibody binding inhibition | DSG3-coupled beads, scFv-anti-DSG3-GFP binding, flow cytometry; stronger effect = lower value | binding (percent of control), % at 10 µM | AID 588358 | 0.48% of 310,000 active;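 active = binding more than 3 SD below its plate's average and above zero; inconclusive = below that plate limit but binding exactly zero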;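 also: hits lower antibody fragment binding to DSG3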
LANA-H2A inh: blocks KSHV LANA binding to histone H2A/H2B. Q9QR71. cell-free LANA-H2A/H2B peptide, fluorescence polarization. inhibition, % (concentration not given with the values). 0.6% of 320,000 active. AID 2629; in the data active = inhibition mostly above about 10%, no sharp cut-off; inactive = mostly below about 6.7%
Arr AP2 block: inhibitors of human beta-arrestin and AP2 interaction; FITC-arrestin peptide / GST-AP2 beads, flow cytometry; AP2 beta2 appendage carries R879A mutation; inhibition, % at 10 µM; 0.31% of 340,000 active; AID 504490;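 active = inhibition above a set limit, near 3 SD of compounds lacking own fluorescence, cut at about 54% in these data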
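Material – AP2 appendage R879A on GSH beads · Buffer or medium – PBS with 0.05% Tween 20 and 0.1% BSA · Probe or stimulus – fluorescein-tagged arrestin peptide at 50 nM final · Incubation – compound with beads 12 min RT, then probe 1 h RT · Detection – high-throughput flow cytometry of beads, ex 488, em 535 nm · Evaluation – percent response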
T cell modulator: T cell immune modulators affecting CD8 T cell-vesicle binding; 2C CD8+ T cell-vesicle binding, flow cytometry; stronger effect = lower value; 0.068% of 330,000 active; response (vesicle binding), % at 7 µM; AID 2052;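 active = response, share of CD8 T cells binding vesicles, and their 90th percentile fluorescence all below set limits, cut at about 80% in these data, passing the limit was not always enough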;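 also: values below 100% mean blocked vesicle binding to the CD8+ T cells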
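Also added: QL9-peptide-loaded Drosophila micro-vesicles bearing Ld, ICAM-1 and B7-1; Test system: purified 2C TCR transgenic mouse naive CD8+ T cells; Measured by: cytometric PE anti-B7-1 and Alexa647 anti-CD8 signals after 1% paraformaldehyde fixation; Timing: binding step 1.5 h, 37 °C, antibody labelling 20 min, ice.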
HDAC3 inhib: human HDAC3 inhibition; O15379; recombinant HDAC3, fluorogenic peptide/trypsin coupled, fluorescence; inhibition, % at 8.3 µM; 0.15% of 320,000 active; AID 2718; in the data active = inhibition above about 26%, passing the limit was not always enough; inconclusive = no clear call, values can overlap the other calls
Of the large screens only hits and unclear results are named; the others gave an inactive call; ! = a repeat was not active. Shown are actives, neighbours in structure and some others; about 1.5% of the full set was active somewhere.

CC1(C)CC2CC(C)(CN2S(=O)(=O)c2ccccc2[N+](=O)[O-])C1 (stereo not drawn)	none (no result: Pemphigus Ab inh)
CCC[C@H]1CC(=O)C=C(c2ccc(OC)cc2)ON1C(=O)OC(C)(C)C	none (no result: LANA-H2A inh, T cell modulator, HDAC3 inhib)
CC1CCN(C(=O)c2ccc(S(=O)(=O)N3CCOCC3)cc2)CC1	none
O=C(CN1CC[C@@]2(O)CCCC[C@H]2[C@@H]1c1ccc(F)cc1)NCc1ccco1	none
O=c1c2ccccc2sn1-c1ccccc1	Pemphigus Ab inh inconclusive, HDAC3 inhib 49
Cc1ccc(CCNC(=O)C2CCN(S(=O)(=O)c3ccc4c(c3)CCC(=O)N4)CC2)cc1	Pemphigus Ab inh 77
Cc1ccc(C(=O)NCC(c2ccc(F)cc2)N2CCOCC2)cc1S(=O)(=O)N1CCOCC1 (stereo not drawn)	none (no result: LANA-H2A inh, T cell modulator, HDAC3 inhib)
CC(NC(=O)c1ccc([N+](=O)[O-])o1)C1CC2CCC1C2 (stereo not drawn)	none
CCN(CC)C(=O)[C@H]1C[C@H](CC(=O)NCCC2=CCCCC2)C(=O)N2CCc3c([nH]c4cc(CCC(=O)N(C)C)ccc34)[C@]12C	none (no result: LANA-H2A inh, T cell modulator, HDAC3 inhib)
Cn1c(Cn2c(=O)sc3ccccc32)nnc1SCC(=O)NC1CCCCC1	T cell modulator 68
COCC(C)n1c(C)cc(C(=O)COC(=O)c2nn(C)c(=O)c3ccccc23)c1C (stereo not drawn)	Pemphigus Ab inh 64
Cc1ccc(C(=O)N(CC(=O)NC2CCCC2)Cc2cccs2)s1	Pemphigus Ab inh 76
COc1ccc(-c2ccnc3[nH]n(-c4ccccc4)c(=O)c23)cc1	Pemphigus Ab inh 86.7
O=C(CSc1nc2ccccc2n1CC(=O)N1CCCCC1)N1CCCCC1	none
COCC(C)NS(=O)(=O)c1ccc(C(=O)NC(Cc2ccccc2)c2ccccc2)cc1 (stereo not drawn)	none
Nc1ccc2cccc(O)c2c1	Pemphigus Ab inh 64 (no result: LANA-H2A inh, T cell modulator, HDAC3 inhib)
CCN(CC(=O)Nc1c(F)cccc1F)C(=O)CCN1C(=O)c2cccc([N+](=O)[O-])c2C1=O	none
COc1ccc(-c2ccc3c(c2)S(=O)(=O)c2cccc(C(=O)NC4CCCCC4)c2C3=O)cc1OC	Pemphigus Ab inh 54
Cc1ccc(CN2CCN(C(=O)c3ccncc3)CC2)cc1	Pemphigus Ab inh 62
CCCC(C)NC(=O)c1ccc(F)cc1 (stereo not drawn)	Pemphigus Ab inh 27
O=C(CN1C(=O)C2C3C=CC(C3)C2C1=O)Nc1ccc(C(=O)O)cc1 (stereo not drawn)	none
O=C1NC(=O)/C(=C/c2ccco2)N1	none
O=C(O)CCc1ccc(S(=O)(=O)Nc2ccccc2N2CCCCC2)cc1	Pemphigus Ab inh inconclusive
Cc1c(C(=O)OCC(=O)NCc2ccco2)oc2ccccc12	T cell modulator 65 (no result: Pemphigus Ab inh)
O=C(Nc1ccn(CCCNC2CCN(Cc3ccccc3)CC2)c(=O)n1)OCc1ccccc1	none (no result: LANA-H2A inh, Arr AP2 block, T cell modulator, HDAC3 inhib)
O=C(Nc1cccc(NC(=O)c2ccc([N+](=O)[O-])o2)c1)c1ccco1	Pemphigus Ab inh 52.8
CSCCC(NC(=O)c1ccccc1Cl)C(=O)N1CCCCCCC1 (stereo not drawn)	none (no result: Pemphigus Ab inh)
O=C(O)c1cccc(-n2sc3ccccc3c2=O)c1	Pemphigus Ab inh 61, HDAC3 inhib inconclusive
COc1cc(NC(=O)C2CCN(S(=O)(=O)c3cccs3)CC2)cc(OC)c1	none
NS(=O)(=O)c1ccc(NC(=O)COc2ccc(C(=O)c3ccc(F)cc3)cc2)cc1	Pemphigus Ab inh 54
O=C(Nc1ccc(Cl)cc1Cl)c1cc2ccccc2o1	Pemphigus Ab inh 96
C#CCSc1nncn1C(=O)/C=C/c1ccccc1	HDAC3 inhib 73 (no result: Pemphigus Ab inh, Arr AP2 block)
COc1cccc(-c2nc(CS(=O)CC(=O)NC3CCCC3)c(C)o2)c1 (stereo not drawn)	none
Cc1c(C(=O)NC2=NCCS2)cccc1[N+](=O)[O-]	none
CCO[C@H]1OC(C(=O)NCc2nc3ccccc3[nH]2)=C[C@@H](C)[C@@H]1CCCO	none
CC(C)(C)OC(=O)C[C@H]1C/C=C\C[C@H](CC(=O)N[C@H](CO)Cc2ccccc2)C(=O)N[C@H](Cc2ccccc2)COC1=O	LANA-H2A inh 82.6
COc1ccc(C(=O)N2CCN(C)C(=O)[C@@H]2C)cc1OC1CCN(C(C)C)CC1	none
CSc1nc2ccc(NC(=O)c3cccs3)cc2s1	Pemphigus Ab inh 28
COc1ccc(Cl)cc1N(CC(=O)N1CCC(C)CC1)S(C)(=O)=O	Pemphigus Ab inh 81
COc1ccc(C2=Nn3c(nnc3-c3ccccc3Cl)SC2)cc1OC1CCOC1 (stereo not drawn)	Pemphigus Ab inh 74
O=[N+]([O-])c1ccccc1S(=O)(=O)Nc1ccc(-c2ccc3nncn3n2)cc1	none
O=C(Nc1ccccc1C(F)(F)F)C1CCN(C(=O)c2cccs2)CC1	none
COc1cc(C(=O)NCC(c2cccs2)N2CCOCC2)ccc1OCc1ccccc1 (stereo not drawn)	none (no result: LANA-H2A inh, Arr AP2 block, T cell modulator, HDAC3 inhib)
CCC(Oc1ccccc1)C(=O)Nc1cc(C(F)(F)F)ccc1N1CCOCC1 (stereo not drawn)	none
Cc1nc(N[C@@H](Cc2c[nH]c3ccccc23)C(=O)O)c2oc3ccccc3c2n1	LANA-H2A inh 18 (no result: Pemphigus Ab inh, Arr AP2 block)
CCNC(=S)N=Nc1c(O)[nH]c2ccc([N+](=O)[O-])cc12	Pemphigus Ab inh 39.8
CCOC(=O)C1(Cc2cccc(OC)c2)CCN(Cc2cccn2-c2nccs2)CC1	none
CCOc1ccccc1OCCNC1CCCC1	LANA-H2A inh 145
CC(C)=CCCC(C)CN1CCC(n2nccc2NC(=O)C2CCCC2)CC1 (stereo not drawn)	none
Cc1ccc(-n2nnc3c(=O)n(CC(=O)N4CCCC4)cnc32)cc1	LANA-H2A inh 10
CCc1cc(C(=O)N/N=C/c2ccc(O)cc2O)c2ccccc2n1	none
CC(=O)c1ccc(OCC(=O)OCC(=O)Nc2sccc2C(N)=O)cc1	LANA-H2A inh 16
CC(C)C(=O)Nc1cccc(NC(=S)NC(=O)c2ccccc2Cl)c1	none
Cc1ccc(C)c(S(=O)(=O)NCC(=O)Nc2ccc3c(c2)OCO3)c1	none
O=C(CSc1ncnc2ccccc12)N1CCNC1=O	none (no result: Pemphigus Ab inh)
O=C(CCc1nnc2ccc(N3CCC4(CC3)OCCO4)nn12)Nc1ccc(F)cc1	none
Cc1ccc(-n2sc3ccccc3c2=O)cc1S(=O)(=O)N1CCCCC1	Pemphigus Ab inh 12, Arr AP2 block 90, HDAC3 inhib 39
COc1ccc(CCn2c(C)nc3c(c(=O)c4ccccc4n3C)c2=O)cc1	LANA-H2A inh 11
CCCc1nc(SCC(=O)c2ccc(F)cc2)c2ccccc2n1	HDAC3 inhib 33
CCN(CC(=O)N1CCOCC1)S(=O)(=O)c1cc(Cl)ccc1Cl	none
Cc1nc2sc3c(c2c(=O)n1NC(=O)CCBr)CCCC3	Arr AP2 block 61.8
O=C(CN1C(=O)NC2(CCCCCC2)C1=O)Nc1ccc(Br)cc1Br	none
CC[C@@]1(C(=O)OC)N[C@H](CN(C)C(=O)C2CCCCC2)[C@@H]2C(=O)N(C)C(=O)[C@@H]21	LANA-H2A inh active
N#CCCn1cnc2c(=S)nc[nH]c21	LANA-H2A inh 9.9
O=C(O/N=C(/c1ccccc1)c1ccncc1)c1ccc(F)cc1	HDAC3 inhib 31
C=CCC[C@H](Cc1ccc(F)cc1)C(=O)OC[C@H](Cc1c[nH]c2ccccc12)NC(=O)[C@H](CC=C)CC(=O)N(CCO)Cc1ccccc1	HDAC3 inhib 47
Cc1ccc2nc(-c3cccc(Br)c3)cc(C(=O)NCC3CCCO3)c2c1 (stereo not drawn)	none
COc1ccc(N2CCN(C(=O)CS(=O)Cc3nc(-c4ccc(OC)c(OC)c4)oc3C)CC2)cc1 (stereo not drawn)	LANA-H2A inh 16
